A selection: hits, their analogues and other compounds. The true share with any hit is near 4.2%.
SUMO Mot1 rescue: yeast Mot1-301 growth rescue at high temperature, primary screen, SUMOylation pathway inhibitor project, S. cerevisiae, ATP luminescence, 38.5C. 320,000 compounds, 1% hits. S. cerevisiae Mot1-301 growth rescue; percent above DMSO median, 100 means doubled. growth rescue, % at 18.8 µM. AID 2716, 2010;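 active = every valid replicate shows activation above 250% relative to neutral control wells; inactive = the rest, any valid replicate at or below 250%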;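 also: OY570 slx delta 5 strain wells were the positive control but not used for scaling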
KCC2 mod: KCC2 cotransporter modulators, thallium flux, primary screen, cell-based, HEK293 KCC2, FluoZin-2 fluorescence, MLSMR | Solute carrier family 12 member 5 (Homo sapiens), Q9H2X9 | KCC2 cells, thallium flux FluoZin-2 fluorescence | B-score of Tl+ flux slope (higher = more flux/activation; lower = inhibition) at 10 µM | 190,000 compounds, 2.2% hits | AID 1456, 2008;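 active = thallium flux slope and its plate-corrected score both differing from the plate sample mean at a set confidence after two filtering rounds, in either direction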;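 also: slope of fluorescence scaled to starting intensity during 10 to 20 s after thallium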
KCNQ1 inh: inhibitors of human KCNQ1 channel, primary screen, cell-based, thallium flux, high-throughput; Potassium voltage-gated channel subfamily KQT member 1 (Homo sapiens), P51787; 310,000 compounds, 1.3% hits; CHO-K1 KCNQ1, FluxOR thallium flux fluorescence; hits give high values; AID 2642, 2010; B-score at 10 µM;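 active = compounds whose thallium flux B-score, printed positive for inhibition, exceeds three library SD while starting fluorescence stays within three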;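 also: channel opened by potassium depolarization with thallium stimulus after 20 min compound exposure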
Target sequence (P51787 whole entry, looked up): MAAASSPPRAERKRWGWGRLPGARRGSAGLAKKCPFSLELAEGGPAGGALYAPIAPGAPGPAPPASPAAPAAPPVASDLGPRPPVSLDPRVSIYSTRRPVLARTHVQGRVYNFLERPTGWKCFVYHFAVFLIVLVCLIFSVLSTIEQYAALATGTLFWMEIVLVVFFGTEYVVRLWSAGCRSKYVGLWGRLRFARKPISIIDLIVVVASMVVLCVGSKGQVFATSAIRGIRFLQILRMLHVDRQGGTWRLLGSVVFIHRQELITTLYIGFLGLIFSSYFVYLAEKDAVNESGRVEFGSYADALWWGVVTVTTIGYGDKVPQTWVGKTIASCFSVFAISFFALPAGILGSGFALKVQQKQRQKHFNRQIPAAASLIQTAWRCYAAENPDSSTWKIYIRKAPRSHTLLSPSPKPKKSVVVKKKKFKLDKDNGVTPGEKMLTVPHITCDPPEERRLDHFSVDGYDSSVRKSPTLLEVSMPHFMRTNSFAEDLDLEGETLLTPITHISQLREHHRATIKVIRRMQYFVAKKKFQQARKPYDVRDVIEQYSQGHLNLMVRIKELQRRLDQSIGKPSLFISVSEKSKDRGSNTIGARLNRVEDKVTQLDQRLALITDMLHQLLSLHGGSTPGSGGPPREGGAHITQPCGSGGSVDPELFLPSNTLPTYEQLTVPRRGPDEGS
AI-2 QS mod: Vibrio harveyi AI-2 quorum sensing modulators, primary screen, JMH597 strain, luminescence/OD600 ratio; Vibrio harveyi JMH597 AI-2 luminescence/OD600 ratio, 9 h; hits give low values; strain lacks LuxN and CqsS sensors; 0 = neutral-control median; activity change, % at 7.5 µM; 300,000 compounds, 0.4% hits; AID 2094, 2009; in the data active = activity change below about -75%, passing the limit was not always enough; inconclusive = no clear call, values can overlap the other calls;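 also: luminescence divided by OD600 gain over 9 h not by final OD600 alone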
hERG rescue: hERG rescue from dofetilide block, primary screen, cell-based, CHO-hERG, FluxOR thallium flux, dofetilide IC70. Voltage-gated inwardly rectifying potassium channel KCNH2 (Homo sapiens), Q12809. dofetilide IC70 present. activation (rescue from dofetilide block), less the hit threshold, % at 10 µM. 310,000 compounds, 0.51% hits;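 active = activation above the mean of controls blocked by dofetilide plus 5 SD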;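 also: thallium influx through hERG after potassium depolarization seen as dye fluorescence rise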
KCNQ1 act: potentiators or activators of KCNQ1 channel, primary screen, cell-based, thallium flux, high-throughput | Potassium voltage-gated channel subfamily KQT member 1 (Homo sapiens), P51787 | CHO-K1 KCNQ1, thallium flux FluxOR fluorescence; hits give high values | B-score at 10 µM | 310,000 compounds, 0.35% hits;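 active = fluorescence ratio B-score, a plate-corrected score, at least three library SD, with initial intensity B-score within 5 SD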
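System: CHO-K1 cells stably expressing KCNQ1 / Medium: assay buffer for compound exposure, DMSO matched across wells / Reagent: thallium- and potassium-containing depolarizing buffer / Compound: one concentration, matched DMSO / Incubation: 20 min compound pretreatment at room temperature / Measured by: kinetic FluxOR fluorescence, 10 s baseline plus 110 s post-stimulus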
KCC2 secondary: KCC2 modulators in sodium-free buffer, confirmation, cell-based, HEK293 KCC2, thallium flux, secondary assay. 3,700 compounds, 15% hits. FluoZin2 fluorescence; hits give high values. shares compounds with KCC2 mod. AID 1713, 2009. normalised thallium flux (F/F0 slope) at 10 µM;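 active = thallium flux slope above the same plate's solvent-only control mean plus 3 SD; inconclusive = the two replicate wells disagree; inactive = no significant difference from solvent-only control wells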
KCC2 bumet counter: thallium flux persisting under bumetanide in KCC2 cells, confirmation, counter-screen for KCC2 modulator project, cell-based, HEK293 KCC2, FluoZin2, secondary assay 3 | normalized thallium flux at 10 µM | 3,700 compounds, 49% hits | HEK293-KCC2 + bumetanide/ouabain; hits give high values | shares compounds with KCC2 mod;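 active = thallium entry rate above the same plate's blocked-transporter control wells by more than 3 SD; inconclusive = the two repeat wells disagree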;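 also: raw slope of fluorescence over initial fluorescence between 10 and 20 s after thallium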
KCC2 secondary2: KCC2 modulators without ouabain present, confirmation, cell-based, HEK293 KCC2, thallium flux, FluoZin2, secondary assay 2. shares compounds with KCC2 mod. thallium flux FluoZin2 fluorescence; actives lie on both sides; F/F0 rise rate, 10–20 s post-thallium. normalized thallium flux at 10 µM. 3,700 compounds, 23% hits;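 active = thallium flux slope more than 3 SD above or below the plate's solvent-only control mean, mostly below; inconclusive = the two repeat wells disagreed; inactive = no significant shift from solvent-only controls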;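 also: raw slope with 0.1% DMSO as baseline and bumetanide as block control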
HEK counter1: thallium flux modulation in parental HEK cells, confirmation, counter-screen for KCC2 modulator project, cell-based, counterscreen 1. HEK293 parental cells, thallium flux FluoZin2, ouabain; baseline-ratio fluorescence slope, 10–20 s after thallium. thallium flux rate (normalised fluorescence) at 10 µM. AID 1716, 2009. 3,700 compounds, 46% hits. shares compounds with KCC2 mod;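 active = thallium flux rate significantly above the same plate's solvent-only control wells, beyond their mean plus 3 SD; inconclusive = the two replicate wells gave conflicting results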
KCC2 retest ouab: KCC2 inhibitors and activators, ouabain retest, confirmation, HEK-KCC2 cells; shares compounds with KCC2 mod; HEK293-KCC2, thallium flux FluoZin2 fluorescence; bidirectional: low = inhibitor, high = activator; raw Tl+ flux slope (below DMSO = inhibition, above = activation) at 10 µM; 3,700 compounds, 48% hits;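 active = thallium flux slope beyond 3 SD from same-plate DMSO control mean in most replicates, usually higher, sometimes lower; inconclusive = repeat tests gave conflicting results; inactive = no significant difference from controls in most replicates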;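 also: slope of initial-normalized fluorescence between seconds 10 and 20 after thallium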
HEK293 Tl flux2: native HEK Tl+ uptake effects, second counter-screen – HEK cells, counterscreen 2, counter-screen for KCC2 modulator project, confirmation. shares compounds with KCC2 mod. HEK293 parental, thallium flux FluoZin-2 fluorescence slope. thallium flux slope at 10 µM. 3,700 compounds, 33% hits. AID 1718, 2009;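 active = thallium flux slope above the same plate's solvent-control mean plus 3 SD in both duplicate wells; inconclusive = duplicate wells that disagreed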;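 also: run without ouabain in cells lacking the KCC2 cotransporter; slope of fluorescence scaled to its starting value between 10 and 20 s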
Active calls of the source: *.

For O=C(NCc1ccco1)c1nc2c(nnn2Cc2cccc(Cl)c2)c(=O)[nH]1 the results were SUMO Mot1 rescue 364, KCC2 mod -4.7*, KCNQ1 inh inactive, AI-2 QS mod 51, hERG rescue -8, KCNQ1 act inactive, KCC2 secondary 0.0051, KCC2 bumet counter 0.0058*, KCC2 secondary2 inconclusive, HEK counter1 0.0063*, KCC2 retest ouab 0.014* and HEK293 Tl flux2 0.01.
`CN(C)c1ccc(C(=O)Nc2nnc(-c3ccc(Cl)cc3)o2)cc1` gave SUMO Mot1 rescue 12, KCC2 mod 20*, KCNQ1 inh inactive, AI-2 QS mod 40, hERG rescue -6, KCNQ1 act inactive, KCC2 secondary 0.007, KCC2 bumet counter 0.06*, KCC2 secondary2 0.046*, HEK counter1 0.054*, KCC2 retest ouab 0.051* and HEK293 Tl flux2 0.026*.
For CC(C)CNC(=O)c1ccccc1NC(=O)c1ccccc1N(C)S(C)(=O)=O the results were SUMO Mot1 rescue -3, KCC2 mod -3.8*, KCNQ1 inh inactive, AI-2 QS mod 6, hERG rescue -5, KCNQ1 act inactive, KCC2 secondary 0.0065, KCC2 bumet counter 0.0047, KCC2 secondary2 inconclusive, HEK counter1 inconclusive, KCC2 retest ouab 0.019 and HEK293 Tl flux2 0.01.
Cc1c(NC(=O)C(C)OC(=O)COc2ccc(C#N)cc2)c(=O)n(-c2ccccc2)n1C (configuration not stated) was read as SUMO Mot1 rescue 0, KCNQ1 inh inactive, AI-2 QS mod 22, hERG rescue -19 and KCNQ1 act inactive.
Screening CC1CN(CC(O)COc2ccc(C#N)cc2)CCN1CC(O)COc1ccc(C#N)cc1 (configuration not stated) returned SUMO Mot1 rescue -6, KCNQ1 inh inactive, AI-2 QS mod 18, hERG rescue -11 and KCNQ1 act inactive.
